Tests used:
[1] = Biodistribution in Liver of athymic mouse xenografted with human SJSA-1 cells at 166.5 kBq, iv after 24 hrs by automated gamma counting method; format: ADME, organism-based; details: in vivo
Method in brief: (§1)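 125I-labeled peptide (166.5 kBq in 100 μL) was injected via tail vein into athymic mice bearing flank SJSA-1 xenografts, n = 5 per time point. Tumors, blood and major organs were gamma-counted at 0.5, 2, 6 and 24 h post-injection. Values are %ID/g.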

[2] = Stability in human serum assessed as intact peptide level at 37 degC incubated for 1 hr by RP-HPLC analysis; format: ADME, cell-free; details: read-out: Drug uptake
Method in brief: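 125I-labeled peptide was incubated in human serum at 37 °C for up to 72 h. Aliquots were run by RP-HPLC (RP-18 column, ethanol/0.05 M sodium acetate pH 5.5 gradient, 1 mL/min), and intact peptide was expressed as percentage of injected activity.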

[3] = Biodistribution in Small intestine of athymic mouse xenografted with human SJSA-1 cells at 166.5 kBq, iv after 24 hrs by automated gamma counting method; format: ADME, organism-based; details: in vivo; method in brief: as §1
[4] = Drug uptake in MDM2-amplified human SJSA-1 cells expressing wild type p53 assessed as initially bound radioactivity incubated for 1 hrs subsequently re-incubating the cells with fresh medium for up to 2 hrs; format: ADME, cell-based; details: sjsa-1, 1 h
Method in brief: (§2)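 SJSA-1 cells were loaded with 125I-labeled peptide for 1 h, then reincubated in fresh medium for 0.5–2 h. Cell-retained activity and cumulative release into the supernatant were expressed as percentage of initially bound activity.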

[5] = Biodistribution in Lung of athymic mouse xenografted with human SJSA-1 cells at 166.5 kBq, iv after 2 hrs by automated gamma counting method; format: ADME, organism-based; details: in vivo; method in brief: as §1
[6] = Biodistribution in Muscle of athymic mouse xenografted with human SJSA-1 cells at 166.5 kBq, iv after 24 hrs by automated gamma counting method; format: ADME, organism-based, Muscle tissue; details: in vivo; method in brief: as §1
[7] = Biodistribution in Skin of athymic mouse xenografted with human SJSA-1 cells at 166.5 kBq, iv after 6 hrs by automated gamma counting method; format: ADME, organism-based, Skin of body; details: in vivo; method in brief: as §1
[8] = Biodistribution in Spleen of athymic mouse xenografted with human SJSA-1 cells at 166.5 kBq, iv after 24 hrs by automated gamma counting method; format: ADME, organism-based; details: in vivo; method in brief: as §1
[9] = Biodistribution in Kidney of athymic mouse xenografted with human SJSA-1 cells at 166.5 kBq, iv after 6 hrs by automated gamma counting method; format: ADME, organism-based; details: in vivo; method in brief: as §1
[10] = Biodistribution in Liver of athymic mouse xenografted with human SJSA-1 cells at 166.5 kBq, iv after 30 mins by automated gamma counting method; format: ADME, organism-based; details: in vivo, 0.5 h; method in brief: as §1
[11] = Biodistribution in Urinary bladder of athymic mouse xenografted with human SJSA-1 cells at 166.5 kBq, iv after 24 hrs by automated gamma counting method; format: ADME, organism-based; details: in vivo
Method in brief: (§3)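 Athymic mice bearing flank SJSA-1 xenografts received 125I-SIB-labeled peptide (166.5 kBq, 100 μL) by tail vein; groups of five per time point. Tumor, blood and organs were taken at 0.5–24 h and counted by gamma counter; values expressed as %ID/g.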

[12] = Drug uptake in MDM2-amplified human SJSA-1 cells expressing wild type p53 at 5 to 50 uM incubated for 30 mins; format: ADME, cell-based; details: sjsa-1, 0.5 h, dose 5-50 µM
Method in brief: (§4)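 For uptake kinetics, SJSA-1 cells in serum-free RPMI-1640 were incubated 30–120 min with 125I-labeled peptide, with or without 50 μM unlabeled parent peptide. Cells were washed with PBS and lysed, and uptake was normalized to protein (%/mg protein). Triplicates, mean ± SD.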

[13] = Drug uptake in MDM2-amplified human SJSA-1 cells expressing wild type p53 at 5 to 50 uM incubated for 60 mins; format: ADME, cell-based; details: sjsa-1, 1 h, dose 5-50 µM; method in brief: as §4
[14] = Biodistribution in Spleen of athymic mouse xenografted with human SJSA-1 cells at 166.5 kBq, iv after 30 mins by automated gamma counting method; format: ADME, organism-based; details: in vivo, 0.5 h; method in brief: as §1
[15] = Biodistribution in Blood of athymic mouse xenografted with human SJSA-1 cells at 166.5 kBq, iv after 24 hrs by automated gamma counting method; format: ADME, organism-based; details: in vivo; method in brief: as §1
[16] = Biodistribution in Lung of athymic mouse xenografted with human SJSA-1 cells at 166.5 kBq, iv after 6 hrs by automated gamma counting method; format: ADME, organism-based; details: in vivo; method in brief: as §1
[17] = Biodistribution in Tumor of athymic mouse xenografted with human SJSA-1 cells at 166.5 kBq, iv after 2 hrs by automated gamma counting method; format: ADME, organism-based, Neoplasm; details: in vivo; method in brief: as §3
[18] = Biodistribution in Heart of athymic mouse xenografted with human SJSA-1 cells at 166.5 kBq, iv after 2 hrs by automated gamma counting method; format: ADME, organism-based; details: in vivo; method in brief: as §1
[19] = Biodistribution in Muscle of athymic mouse xenografted with human SJSA-1 cells at 166.5 kBq, iv after 6 hrs by automated gamma counting method; format: ADME, organism-based, Muscle tissue; details: in vivo; method in brief: as §1
[20] = Biodistribution in Heart of athymic mouse xenografted with human SJSA-1 cells at 166.5 kBq, iv after 24 hrs by automated gamma counting method; format: ADME, organism-based; details: in vivo; method in brief: as §1
[21] = Biodistribution in Heart of athymic mouse xenografted with human SJSA-1 cells at 166.5 kBq, iv after 30 mins by automated gamma counting method; format: ADME, organism-based; details: in vivo, 0.5 h; method in brief: as §1
[22] = Drug uptake in MDM2-amplified human SJSA-1 cells expressing wild type p53 assessed as released into supernatant incubated for 0.5 hrs subsequently re-incubating the cells with fresh medium for up to 2 hrs; format: ADME, cell-based; details: sjsa-1, 0.5 h; method in brief: as §2
[23] = Biodistribution in Muscle of athymic mouse xenografted with human SJSA-1 cells at 166.5 kBq, iv after 2 hrs by automated gamma counting method; format: ADME, organism-based, Muscle tissue; details: in vivo; method in brief: as §1
[24] = Biodistribution in Stomach of athymic mouse xenografted with human SJSA-1 cells at 166.5 kBq, iv after 24 hrs by automated gamma counting method; format: ADME, organism-based; details: in vivo; method in brief: as §3
[25] = Biodistribution in Blood of athymic mouse xenografted with human SJSA-1 cells at 166.5 kBq, iv after 6 hrs by automated gamma counting method; format: ADME, organism-based; details: in vivo; method in brief: as §1
[26] = Biodistribution in Urinary bladder of athymic mouse xenografted with human SJSA-1 cells at 166.5 kBq, iv after 2 hrs by automated gamma counting method; format: ADME, organism-based; details: in vivo; method in brief: as §3
[27] = Biodistribution in Small intestine of athymic mouse xenografted with human SJSA-1 cells at 166.5 kBq, iv after 6 hrs by automated gamma counting method; format: ADME, organism-based; details: in vivo; method in brief: as §1
[28] = Drug uptake in MDM2-amplified human SJSA-1 cells expressing wild type p53 at 5 to 50 uM incubated for 1 hr; format: ADME, cell-based; details: sjsa-1, 1 h, dose 5-50 µM
Method in brief: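 SJSA-1 cells (MDM2-amplified, wild-type p53) in 24-well plates were incubated 1 h with 125I-labeled peptide in serum-free RPMI-1640, with or without unlabeled parent peptide (5–50 μM) for blocking. They were then washed three times with PBS and lysed; retained activity was normalized to well protein (%/mg protein). Triplicates, mean ± SD.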

[29] = Biodistribution in Stomach of athymic mouse xenografted with human SJSA-1 cells at 166.5 kBq, iv after 2 hrs by automated gamma counting method; format: ADME, organism-based; details: in vivo; method in brief: as §3
[30] = Biodistribution in Brain of athymic mouse xenografted with human SJSA-1 cells at 166.5 kBq, iv after 2 hrs by automated gamma counting method; format: ADME, organism-based; details: in vivo; method in brief: as §1
[31] = Drug uptake in MDM2-amplified human SJSA-1 cells expressing wild type p53 assessed as initially bound radioactivity incubated for 2 hrs subsequently re-incubating the cells with fresh medium for up to 2 hrs; format: ADME, cell-based; details: sjsa-1, 2 h; method in brief: as §2
[32] = Biodistribution in Large intestine of athymic mouse xenografted with human SJSA-1 cells at 166.5 kBq, iv after 2 hrs by automated gamma counting method; format: ADME, organism-based; details: in vivo; method in brief: as §1

CC(=O)NC(CCCCNC(=O)c1cccc([125I])c1)C(=O)NCCCCCC(=O)N[C@H](C(=O)N[C@@H](CO)C(=O)N[C@@H](Cc1ccccc1)C(=O)N[C@@]1(C)CCCCCC/C=C/CCC[C@@](C)(C(=O)N[C@@H](CCC(=O)O)C(=O)N[C@@H](CC(N)=O)C(=O)N[C@@H](Cc2ccccc2)C(N)=O)NC(=O)[C@H](CC(C)C)NC(=O)[C@H](CC(C)C)NC(=O)[C@H](C)NC(=O)[C@H](Cc2c[nH]c3ccccc23)NC(=O)[C@H](Cc2ccc(O)cc2)NC(=O)[C@H](CCC(=O)O)NC1=O)[C@@H](C)O (some centres not stated)
Drug uptake [1]: 4.72 % ID/g | remaining at 1 h [2]: 98.2% | Drug uptake [3]: 0.86 % ID/g | Drug uptake [4]: 72.8% | Drug uptake [5]: 2.72 % ID/g | Drug uptake [6]: 0.16 % ID/g | Drug uptake [7]: 1.22 % ID/g | Drug uptake [8]: 0.58 % ID/g | Drug uptake [9]: 2.5 % ID/g | Drug uptake [10]: 13.52 % ID/g | Drug uptake [11]: 0.29 % ID/g | Drug uptake [12]: 104 %/mg protein | Drug uptake [13]: 142 %/mg protein | Drug uptake [14]: 1.29 % ID/g | Drug uptake [15]: 0.62 % ID/g | Drug uptake [16]: 2.49 % ID/g | Drug uptake [17]: 2.19 % ID/g | Drug uptake [18]: 2.44 % ID/g | Drug uptake [19]: 0.25 % ID/g | Drug uptake [20]: 0.37 % ID/g | Drug uptake [21]: 2.52 % ID/g | Drug uptake [22]: 16.9% | Drug uptake [23]: 0.24 % ID/g | Drug uptake [24]: 0.84 % ID/g | Drug uptake [25]: 5.12 % ID/g | Drug uptake [26]: 0.58 % ID/g | Drug uptake [27]: 3.84 % ID/g | Drug uptake [28]: 12.4% | Drug uptake [29]: 0.53 % ID/g | Drug uptake [30]: 0.25 % ID/g | Drug uptake [31]: 62% | Drug uptake [32]: 0.24 % ID/g

Reference: ChEMBL document CHEMBL5143669, “Stapled peptides as scaffolds for developing radiotracers for intracellular targets: Preliminary evaluation of a radioiodinated MDM2-binding stapled peptide in the SJSA-1 osteosarcoma model” (Bioorg Med Chem Lett, 2022)
